# ChEMBL document CHEMBL1649574, “Prevalence and characterization of heterogeneous vancomycin-intermediate Staphylococcus aureus isolates from 14 cities in China” (2009)
# How the values were obtained:
# Staphylococcus aureus [1] = assay: Antimicrobial activity against SCCmec type III vancomycin-intermediate Staphylococcus aureus isolate gz07030 by broth microdilution method
# Staphylococcus aureus [2] = assay: Antimicrobial activity against vancomycin-susceptible Staphylococcus aureus assessed as growth inhibition at 16 times MIC; assay type: functional; design: scale not given: the % may be the effect or the level left
# Staphylococcus aureus [3] = assay: Antimicrobial activity against SCCmec type III vancomycin-intermediate Staphylococcus aureus isolate zj07028 by broth microdilution method
# Staphylococcus aureus [4] = assay: Antimicrobial activity against SCCmec type III vancomycin-intermediate Staphylococcus aureus isolate b2k3421 by broth microdilution method
# Staphylococcus aureus [5] = assay: Antimicrobial activity against SCCmec type II vancomycin-intermediate Staphylococcus aureus isolate 4sy32 by broth microdilution method
# Staphylococcus aureus [6] = assay: Antimicrobial activity against SCCmec type II vancomycin-intermediate Staphylococcus aureus isolate sh06024 by broth microdilution method
# Staphylococcus aureus [7] = assay: Antimicrobial activity against SCCmec type II vancomycin-intermediate Staphylococcus aureus isolate 4sy39 by broth microdilution method
# Staphylococcus aureus [8] = assay: Antimicrobial activity against heterogeneous vancomycin-intermediate Staphylococcus aureus assessed as growth inhibition at 4 times MIC; assay type: functional; design: scale not given: the % may be the effect or the level left
# Staphylococcus aureus [9] = assay: Antimicrobial activity against vancomycin-susceptible Staphylococcus aureus by broth microdilution method; assay type: functional
# Outline: (§1)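 Daptomycin MICs on the blood MRSA isolates were done by broth microdilution. The broth was supplemented with calcium chloride to a final calcium of 50 mg/liter, confirmed by biochemical analysis. Isolates were grouped by PAP-AUC ratio relative to Mu3 (VSSA <0.9; hVISA 0.9 to 1.3; VISA ≥1.3).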
# Staphylococcus aureus [10] = assay: Antimicrobial activity against SCCmec type III vancomycin-intermediate Staphylococcus aureus isolate b5k3578 by broth microdilution method
# Staphylococcus aureus [11] = assay: Antimicrobial activity against heterogeneous vancomycin-intermediate Staphylococcus aureus assessed as intermediate isolates by broth microdilution method; assay type: functional
# Outline: (§2)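 Daptomycin MICs by broth microdilution in BBL broth with calcium chloride added to a final calcium of 50 mg/liter, checked by biochemical analysis. Tested on the 200 MRSA blood isolates, grouped as hVISA/VISA or VSSA by PAP-AUC ratio relative to Mu3.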
# Staphylococcus aureus [12] = assay: Antimicrobial activity against SCCmec type III vancomycin-intermediate Staphylococcus aureus isolate b3k2345 by broth microdilution method
# Staphylococcus aureus [13] = assay: Antimicrobial activity against SCCmec type III vancomycin-intermediate Staphylococcus aureus isolate 11b091 by broth microdilution method
# Staphylococcus aureus [14] = assay: Antimicrobial activity against heterogeneous vancomycin-intermediate Staphylococcus aureus by broth microdilution method; assay type: functional; outline: as §1
# Staphylococcus aureus [15] = assay: Antimicrobial activity against SCCmec type III vancomycin-intermediate Staphylococcus aureus isolate gz06051 by broth microdilution method
# Staphylococcus aureus [16] = assay: Antimicrobial activity against SCCmec type III vancomycin-intermediate Staphylococcus aureus isolate gz06040 by broth microdilution method
# Staphylococcus aureus [17] = assay: Antimicrobial activity against SCCmec type III vancomycin-intermediate Staphylococcus aureus isolate b5k3529 by broth microdilution method
# Staphylococcus aureus [18] = assay: Antimicrobial activity against SCCmec type II vancomycin-intermediate Staphylococcus aureus isolate 6zjsau7 by broth microdilution method
# Staphylococcus aureus [19] = assay: Antimicrobial activity against vancomycin-susceptible Staphylococcus aureus assessed as growth inhibition at 4 times MIC; assay type: functional; design: scale not given: the % may be the effect or the level left
# Staphylococcus aureus [20] = assay: Antimicrobial activity against SCCmec type IV vancomycin-intermediate Staphylococcus aureus isolate 06b41 by broth microdilution method; assay type: functional; outline: as §1
# Staphylococcus aureus [21] = assay: Antimicrobial activity against SCCmec type III vancomycin-intermediate Staphylococcus aureus isolate 5zjsau3 by broth microdilution method
# Staphylococcus aureus [22] = assay: Antimicrobial activity against SCCmec type III vancomycin-intermediate Staphylococcus aureus isolate 13b16 by broth microdilution method
# Staphylococcus aureus [23] = assay: Antimicrobial activity against SCCmec type III vancomycin-intermediate Staphylococcus aureus isolate b6k1642 by broth microdilution method
# Staphylococcus aureus [24] = assay: Antimicrobial activity against heterogeneous vancomycin-susceptible Staphylococcus aureus assessed as intermediate isolates by broth microdilution method; assay type: functional; outline: as §2
# Staphylococcus aureus [25] = assay: Antimicrobial activity against vancomycin-intermediate Staphylococcus aureus by broth microdilution method
# Staphylococcus aureus [26] = assay: Antimicrobial activity against vancomycin-susceptible Staphylococcus aureus assessed as growth inhibition at 0.5 times MIC; assay type: functional; design: scale not given: the % may be the effect or the level left
# Staphylococcus aureus [27] = assay: Antimicrobial activity against heterogeneous vancomycin-susceptible Staphylococcus aureus assessed as susceptible isolates by broth microdilution method; assay type: functional; outline: as §2
# Staphylococcus aureus [28] = assay: Antimicrobial activity against SCCmec type III vancomycin-intermediate Staphylococcus aureus isolate b3k5923 by broth microdilution method
# Staphylococcus aureus [29] = assay: Antimicrobial activity against heterogeneous vancomycin-intermediate Staphylococcus aureus assessed as growth inhibition at 16 times MIC; assay type: functional; design: scale not given: the % may be the effect or the level left
# Staphylococcus aureus [30] = assay: Antimicrobial activity against SCCmec type III vancomycin-intermediate Staphylococcus aureus isolate 15b52 by broth microdilution method
# Staphylococcus aureus [31] = assay: Antimicrobial activity against SCCmec type II vancomycin-intermediate Staphylococcus aureus isolate b2k4781 by broth microdilution method
# Staphylococcus aureus [32] = assay: Antimicrobial activity against heterogeneous vancomycin-intermediate Staphylococcus aureus assessed as growth inhibition at 2 times MIC; assay type: functional; design: scale not given: the % may be the effect or the level left
# Staphylococcus aureus [33] = assay: Antimicrobial activity against SCCmec type III vancomycin-intermediate Staphylococcus aureus isolate sh07043 by broth microdilution method; assay type: functional; outline: as §1
# Staphylococcus aureus [34] = assay: Antimicrobial activity against heterogeneous vancomycin-intermediate Staphylococcus aureus assessed as susceptible isolates by broth microdilution method; assay type: functional; outline: as §2
# Staphylococcus aureus [35] = assay: Antimicrobial activity against vancomycin-susceptible Staphylococcus aureus assessed as growth inhibition at MIC; assay type: functional; design: scale not given: the % may be the effect or the level left
# Staphylococcus aureus [36] = assay: Antimicrobial activity against SCCmec type III vancomycin-intermediate Staphylococcus aureus isolate xa07029 by broth microdilution method
# Staphylococcus aureus [37] = assay: Antimicrobial activity against vancomycin-susceptible Staphylococcus aureus assessed as growth inhibition at 0.125 times MIC; assay type: functional; design: scale not given: the % may be the effect or the level left
# Staphylococcus aureus [38] = assay: Antimicrobial activity against SCCmec type III vancomycin-intermediate Staphylococcus aureus isolate b6k7974 by broth microdilution method; assay type: functional; outline: as §1
# Staphylococcus aureus [39] = assay: Antimicrobial activity against SCCmec type III vancomycin-intermediate Staphylococcus aureus isolate bd4768 by broth microdilution method
# Staphylococcus aureus [40] = assay: Antimicrobial activity against SCCmec type III vancomycin-intermediate Staphylococcus aureus isolate gs07022 by broth microdilution method
# Staphylococcus aureus [41] = assay: Antimicrobial activity against vancomycin-susceptible Staphylococcus aureus assessed as growth inhibition at 2 times MIC; assay type: functional; design: scale not given: the % may be the effect or the level left
# Staphylococcus aureus [42] = assay: Antimicrobial activity against SCCmec type II vancomycin-intermediate Staphylococcus aureus isolate 07b63 by broth microdilution method
# Staphylococcus aureus [43] = assay: Antimicrobial activity against SCCmec type III vancomycin-intermediate Staphylococcus aureus isolate b4k6307 by broth microdilution method
# Staphylococcus aureus [44] = assay: Antimicrobial activity against heterogeneous vancomycin-intermediate Staphylococcus aureus assessed as growth inhibition at 0.5 times MIC; assay type: functional; design: scale not given: the % may be the effect or the level left
# Staphylococcus aureus [45] = assay: Antimicrobial activity against heterogeneous vancomycin-intermediate Staphylococcus aureus assessed as growth inhibition at 0.25 times MIC; assay type: functional; design: scale not given: the % may be the effect or the level left
# Staphylococcus aureus [46] = assay: Antimicrobial activity against vancomycin-susceptible Staphylococcus aureus assessed as growth inhibition at 0.25 times MIC; assay type: functional; design: scale not given: the % may be the effect or the level left
# Staphylococcus aureus [47] = assay: Antimicrobial activity against heterogeneous vancomycin-intermediate Staphylococcus aureus assessed as growth inhibition at 0.125 times MIC; assay type: functional; design: scale not given: the % may be the effect or the level left
# Staphylococcus aureus [48] = assay: Antimicrobial activity against heterogeneous vancomycin-intermediate Staphylococcus aureus assessed as growth inhibition at MIC; assay type: functional; design: scale not given: the % may be the effect or the level left
structure (smiles),measurement,setting,value
CCCCCCCCCC(=O)N[C@@H](Cc1c[nH]c2ccccc12)C(=O)N[C@H](CC(N)=O)C(=O)N[C@@H](CC(=O)O)C(=O)N[C@@H]1C(=O)NCC(=O)N[C@@H](CCCN)C(=O)N[C@@H](CC(=O)O)C(=O)N[C@H](C)C(=O)N[C@@H](CC(=O)O)C(=O)NCC(=O)N[C@H](CO)C(=O)N[C@@H]([C@H](C)CC(=O)O)C(=O)N[C@@H](CC(=O)c2ccccc2N)C(=O)O[C@@H]1C,MIC,Staphylococcus aureus [1],0.5 µg/mL
same,Activity,Staphylococcus aureus [2],100%
same,MIC,Staphylococcus aureus [3],0.5 µg/mL
same,MIC,Staphylococcus aureus [4],0.5 µg/mL
same,MIC,Staphylococcus aureus [5],0.5 µg/mL
same,MIC,Staphylococcus aureus [6],0.5 µg/mL
same,MIC,Staphylococcus aureus [7],0.5 µg/mL
same,Activity,Staphylococcus aureus [8],100%
same,MIC50,Staphylococcus aureus [9],0.5 µg/mL
same,MIC90,Staphylococcus aureus [9],0.5 µg/mL
same,MIC,Staphylococcus aureus [10],0.5 µg/mL
same,Activity,Staphylococcus aureus [11],0%
same,MIC,Staphylococcus aureus [12],0.5 µg/mL
same,MIC,Staphylococcus aureus [13],0.5 µg/mL
same,MIC50,Staphylococcus aureus [14],0.5 µg/mL
same,MIC90,Staphylococcus aureus [14],1 µg/mL
same,MIC,Staphylococcus aureus [15],0.25 µg/mL
same,MIC,Staphylococcus aureus [16],0.5 µg/mL
same,MIC,Staphylococcus aureus [17],0.5 µg/mL
same,MIC,Staphylococcus aureus [18],0.25 µg/mL
same,Activity,Staphylococcus aureus [19],100%
same,MIC,Staphylococcus aureus [20],1 µg/mL
same,MIC,Staphylococcus aureus [21],0.5 µg/mL
same,MIC,Staphylococcus aureus [22],0.5 µg/mL
same,MIC,Staphylococcus aureus [23],0.5 µg/mL
same,Activity,Staphylococcus aureus [24],0%
same,MIC,Staphylococcus aureus [25],0.5 µg/mL
same,Activity,Staphylococcus aureus [26],95.1%
same,Activity,Staphylococcus aureus [27],100%
same,MIC,Staphylococcus aureus [28],0.25 µg/mL
same,Activity,Staphylococcus aureus [29],100%
same,MIC,Staphylococcus aureus [30],0.5 µg/mL
same,MIC,Staphylococcus aureus [31],0.5 µg/mL
same,Activity,Staphylococcus aureus [32],100%
same,MIC,Staphylococcus aureus [33],1 µg/mL
same,Activity,Staphylococcus aureus [34],100%
same,Activity,Staphylococcus aureus [35],100%
same,MIC,Staphylococcus aureus [36],0.5 µg/mL
same,Activity,Staphylococcus aureus [37],0.58%
same,MIC,Staphylococcus aureus [38],1 µg/mL
same,MIC,Staphylococcus aureus [39],0.5 µg/mL
same,MIC,Staphylococcus aureus [40],0.5 µg/mL
same,Activity,Staphylococcus aureus [41],100%
same,MIC,Staphylococcus aureus [42],0.5 µg/mL
same,MIC,Staphylococcus aureus [43],0.25 µg/mL
same,Activity,Staphylococcus aureus [44],88.9%
same,Activity,Staphylococcus aureus [45],14.8%
same,Activity,Staphylococcus aureus [46],10.7%
same,Activity,Staphylococcus aureus [47],0%
same,Activity,Staphylococcus aureus [48],100%
